# Test results reported in PMC3677216 (Bioorganic & medicinal chemistry letters, 2013).
# What was measured:
# [1] = test system: HeLa cells; experiment: Cytotoxicity; type: cell-based
# [2] = test system: NCI-60 cell panel; experiment: NCI-60 cell panel, Sulforhodamine B assay; type: cell-based; conditions: NCI-60 panel
# In short: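 NCI-60 panel screen. Viability read by Sulforhodamine B staining of total protein, a measure of cell number rather than metabolic activity. Values are GI50, defined from the change in cell counts relative to the starting number of cells. Some panel lines were not tested.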
# [3] = test system: MA9.3 AML cell line; experiment: Cytotoxicity in MA9.3 AML cells; type: cell-based, human; conditions: for therapeutic index: between MA9.3 AML cell line and non-cancerous human CD34+ blood stem/progenitor cells
# [4] = test system: human CD34+ blood stem/progenitor cells; experiment: Cytotoxicity in normal CD34+ blood stem/progenitor cells; type: cell-based
smiles,measurement,setting,value
CC(C)N(CCOc1ccc(O)cc1)c1ccccc1 [Compound 4],decrease in potency relative to compound 2,[1],3 fold
Oc1ccc(OCCN(CCOc2ccc(O)cc2)c2ccccc2)cc1 [Compound 5],range of distribution of GI50 values,[2],55 fold
same,potency relative to compound 3,[1],potency doubled
CN(CCCOc1ccc(O)cc1)c1ccccc1 [Compound 7],range of distribution of GI50 values,[2],53 fold
CN(C(=O)COc1ccc(O)cc1)c1ccccc1 [Compound 11],potency / anticancer cell activity (in words),[1],anticancer cell activity was eliminated
CCOc1ccc(O)cc1 [Compound 12],potency / anticancer cell activity (in words),[1],no potency
CN(CCCOc1ccccc1)c1ccccc1 [Compound 13],potency / anticancer cell activity (in words),[1],complete loss of potency
CN(CCCBr)c1ccccc1 [Compound 14],potency / anticancer cell activity (in words),[1],loss of potency
N.N.[Cl][Pt][Cl] [cisplatin],IC50,[3]; MA9.3 AML cells,14 ± 0.7 µM
same,therapeutic index,[3],1.0 ± 0.2
same,IC50,[4],15 ± 2 µM
COc1cccc2c1C(=O)c1c(O)c3c(c(O)c1C2=O)C[C@@](O)(C(=O)CO)C[C@@H]3O[C@H]1C[C@H](N)[C@H](O)[C@H](C)O1 [doxorubicin],therapeutic index,[3],0.9 ± 0.2
